In paper PMC4547362 (Molecular cancer therapeutics, 2015):
pIC50: −log10 of the molar value.

Experiments:
[1] = target: T1, Stat5a (Homo sapiens, UniProt P42229); experiment: Stat5a luciferase reporter gene assay; type: cell-based; settings: read-out: IC50, transcriptional activity of Stat5a; PC-3 cells, β-casein-luciferase, hPrl 10 nM 16 h
T1 sequence (P42229 1-794): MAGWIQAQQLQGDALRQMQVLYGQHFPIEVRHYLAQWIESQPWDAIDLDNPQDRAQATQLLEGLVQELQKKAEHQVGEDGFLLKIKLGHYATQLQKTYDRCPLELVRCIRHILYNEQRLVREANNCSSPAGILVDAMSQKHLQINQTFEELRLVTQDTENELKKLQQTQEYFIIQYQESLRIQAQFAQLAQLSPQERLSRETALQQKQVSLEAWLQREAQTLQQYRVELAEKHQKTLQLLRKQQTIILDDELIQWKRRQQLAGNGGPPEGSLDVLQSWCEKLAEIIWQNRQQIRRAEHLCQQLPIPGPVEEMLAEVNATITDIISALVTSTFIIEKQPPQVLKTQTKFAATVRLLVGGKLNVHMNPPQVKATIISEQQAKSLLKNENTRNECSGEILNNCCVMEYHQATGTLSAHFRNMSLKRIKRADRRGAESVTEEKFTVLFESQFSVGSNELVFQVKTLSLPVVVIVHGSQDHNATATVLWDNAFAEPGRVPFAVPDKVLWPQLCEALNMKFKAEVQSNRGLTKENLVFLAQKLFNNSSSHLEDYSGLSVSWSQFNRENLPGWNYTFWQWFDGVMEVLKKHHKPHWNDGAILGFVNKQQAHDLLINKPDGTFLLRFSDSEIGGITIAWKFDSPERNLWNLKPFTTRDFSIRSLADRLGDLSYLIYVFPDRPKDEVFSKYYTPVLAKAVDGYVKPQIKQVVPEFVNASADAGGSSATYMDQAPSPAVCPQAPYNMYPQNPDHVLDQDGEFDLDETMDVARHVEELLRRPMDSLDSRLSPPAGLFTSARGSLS

[2] = target: Stat5b (Homo sapiens, UniProt P51692); experiment: Stat5b luciferase reporter gene assay; type: cell-based; settings: read-out: IC50, transcriptional activity of Stat5b; PC-3 cells, β-casein-luciferase, hPrl 10 nM 16 h
Chain of Stat5b (P51692 whole entry, species assumed): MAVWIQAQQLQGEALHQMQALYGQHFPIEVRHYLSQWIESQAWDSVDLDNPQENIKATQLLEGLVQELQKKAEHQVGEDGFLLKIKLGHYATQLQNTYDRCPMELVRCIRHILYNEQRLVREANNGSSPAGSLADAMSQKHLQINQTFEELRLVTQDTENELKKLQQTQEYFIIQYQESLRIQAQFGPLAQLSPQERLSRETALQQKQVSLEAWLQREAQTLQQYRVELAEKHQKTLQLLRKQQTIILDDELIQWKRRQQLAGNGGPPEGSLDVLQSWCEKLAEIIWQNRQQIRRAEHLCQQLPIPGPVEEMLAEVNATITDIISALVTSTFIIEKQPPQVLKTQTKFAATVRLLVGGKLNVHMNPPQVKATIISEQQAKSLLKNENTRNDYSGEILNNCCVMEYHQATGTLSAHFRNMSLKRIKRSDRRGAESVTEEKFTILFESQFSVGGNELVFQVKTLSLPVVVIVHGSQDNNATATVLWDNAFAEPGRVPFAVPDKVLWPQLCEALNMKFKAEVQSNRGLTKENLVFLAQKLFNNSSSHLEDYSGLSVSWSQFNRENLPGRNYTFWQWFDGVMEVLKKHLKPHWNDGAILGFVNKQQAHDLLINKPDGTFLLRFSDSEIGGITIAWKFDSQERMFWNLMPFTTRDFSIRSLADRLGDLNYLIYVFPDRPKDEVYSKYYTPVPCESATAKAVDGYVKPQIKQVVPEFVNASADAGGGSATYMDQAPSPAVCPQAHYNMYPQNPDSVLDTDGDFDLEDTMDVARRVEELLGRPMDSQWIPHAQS

[3] = target: Stat5a/b (Homo sapiens, UniProt P42229+P51692); experiment: Bcr-Abl-driven Stat5a/b phosphorylation in K562 cells, immunoblot; type: cell-based; settings: 3 h
Chain of Stat5a/b (P51692 whole entry, one chain of several): as the sequence (P51692 whole entry, species assumed) above

[4] = target: T1, Stat5a; experiment: Prl-induced nuclear translocation of Stat5a in PC-3 cells, immunofluorescence; type: cell-based; settings: 2 h, hPrl 10 nM 30 min
Procedure, shortened: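 PC-3 cells were infected with adenoviral wild-type Stat5a and prolactin receptor (MOI 4), serum-starved, pretreated 2 h with test compound or control compound, and stimulated 30 min with 10 nM prolactin. Fixed cells were stained with rabbit anti-Stat5 pAb (1:200) and fluorescein goat anti-rabbit IgG (1:200).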

[5] = target: Stat3 (Homo sapiens, UniProt P40763); experiment: IL-6-induced Stat3 nuclear translocation in DU145 cells, immunofluorescence; type: cell-based; settings: IL-6 5 nM, IST5-002 even at 50 μM
Chain of Stat3 (P40763 whole entry): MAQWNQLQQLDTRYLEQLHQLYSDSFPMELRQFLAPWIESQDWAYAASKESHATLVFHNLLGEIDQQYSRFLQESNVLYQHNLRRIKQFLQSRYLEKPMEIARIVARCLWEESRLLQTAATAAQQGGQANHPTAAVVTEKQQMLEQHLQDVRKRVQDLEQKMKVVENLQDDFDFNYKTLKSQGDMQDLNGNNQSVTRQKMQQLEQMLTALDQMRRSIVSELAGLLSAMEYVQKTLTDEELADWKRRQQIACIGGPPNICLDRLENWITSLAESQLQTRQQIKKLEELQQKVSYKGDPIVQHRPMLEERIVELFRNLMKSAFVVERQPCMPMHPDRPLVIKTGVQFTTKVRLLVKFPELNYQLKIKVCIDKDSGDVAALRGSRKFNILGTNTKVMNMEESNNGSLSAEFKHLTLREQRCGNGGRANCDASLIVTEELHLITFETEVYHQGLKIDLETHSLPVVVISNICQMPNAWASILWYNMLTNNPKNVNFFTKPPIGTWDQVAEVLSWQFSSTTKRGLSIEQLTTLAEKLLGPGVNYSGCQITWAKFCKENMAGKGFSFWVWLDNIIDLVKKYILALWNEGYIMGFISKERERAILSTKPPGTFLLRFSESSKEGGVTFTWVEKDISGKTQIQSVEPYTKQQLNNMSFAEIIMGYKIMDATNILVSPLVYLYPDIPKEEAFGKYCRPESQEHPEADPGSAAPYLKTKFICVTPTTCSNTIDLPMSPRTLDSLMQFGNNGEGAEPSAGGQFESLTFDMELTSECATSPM

[6] = test system: Stat5a/b target genes in K562 cells; experiment: RNA expression profiling of K562 cells; type: cell-based; settings: 5 μM, 48 h
Procedure, shortened: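 RNA from vehicle- and test compound-treated cells, alongside Stat5a/b-shRNA and scramble-shRNA cells, was profiled in triplicate on Affymetrix Human Gene 1.0 ST arrays. Differential expression versus the matching control used t-tests with false discovery rate correction.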

[7] = test system: CWR22Rv1 cells; experiment: Dead cell count by trypan blue exclusion, CWR22Rv1; type: cell-based, human; settings: 25 μM, 24 h
[8] = test system: CWR22Rv1 cells; experiment: Nucleosomal DNA fragmentation ELISA, CWR22Rv1; type: cell-based, human; settings: 25 μM, 24 h, CWR22Rv1, parallel wells
[9] = test system: caspase-3; experiment: Caspase-3 activation assay, CWR22Rv1; type: cell-based, human; settings: 12.5 μM, CWR22Rv1, 72 h
Procedure, shortened: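 CWR22Rv1 cells were exposed to 12.5 μM test compound or vehicle for set periods. Caspase-3 was captured with anti-caspase-3 mAb, and its cleavage of AFC substrate was read fluorometrically at 505 nm. In the rescue arm, cells were first infected with adenovirus carrying constitutively active Stat5a (MOI 2).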

[10] = test system: LNCaP and CWR22Rv1 cells; experiment: Cell cycle analysis of PC cells; type: cell-based, human; settings: LNCaP and CWR22Rv1, 72 h
Procedure, shortened: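 LNCaP and CWR22Rv1 cells were treated with test compound, vehicle or control compound for up to 72 h. Cells were fixed, stained with propidium iodide plus RNase A, and analysed by flow cytometry in the FL-2 channel.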

[11] = test system: CWR22Rv1 xenograft tumors; experiment: CWR22Rv1 prostate cancer xenograft tumor growth in nude mice; type: in vivo; settings: for decrease of nuclear Stat5a/b content in tumors: compared to vehicle (HPC)
Procedure, shortened: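 Castrated male athymic nude mice got 60-day sustained-release DHT pellets 3 days before s.c. flank inoculation of 1.5 × 10⁷ CWR22Rv1 cells in Matrigel (one tumor/mouse). After one week, mice were randomised (10/group) to daily i.p. test compound in 0.3% HPC (25, 50, 100 mg/kg), HPC alone or no treatment for 10 days. Tumors were measured three times weekly; volume = 3.14 × length × width × depth/6. Nuclear Stat5/Stat3 in harvested tumors were compared by mixed-model ANOVA with Bonferroni-adjusted pairwise tests.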

[12] = test system: K562, KCL22 and BV173 cells (parental and imatinib-resistant); experiment: Growth of CML cell lines, trypan blue cell counts and colony formation; type: cell-based; settings: 5 μM, trypan blue exclusion and colony formation assay
[13] = test system: CML-blast crisis cell lines; experiment: Cell cycle analysis of CML cells; type: cell-based; settings: 5 μM, 48 h
[14] = test system: primary CML cells; experiment: Colony formation of primary CML-chronic phase cells from patients; type: cell-based, human; settings: three CML-chronic phase patients, methylcellulose
[15] = target: PAK1/2 (Homo sapiens, UniProt Q13153+Q13177)
Chain of PAK1/2 (Q13153 whole entry): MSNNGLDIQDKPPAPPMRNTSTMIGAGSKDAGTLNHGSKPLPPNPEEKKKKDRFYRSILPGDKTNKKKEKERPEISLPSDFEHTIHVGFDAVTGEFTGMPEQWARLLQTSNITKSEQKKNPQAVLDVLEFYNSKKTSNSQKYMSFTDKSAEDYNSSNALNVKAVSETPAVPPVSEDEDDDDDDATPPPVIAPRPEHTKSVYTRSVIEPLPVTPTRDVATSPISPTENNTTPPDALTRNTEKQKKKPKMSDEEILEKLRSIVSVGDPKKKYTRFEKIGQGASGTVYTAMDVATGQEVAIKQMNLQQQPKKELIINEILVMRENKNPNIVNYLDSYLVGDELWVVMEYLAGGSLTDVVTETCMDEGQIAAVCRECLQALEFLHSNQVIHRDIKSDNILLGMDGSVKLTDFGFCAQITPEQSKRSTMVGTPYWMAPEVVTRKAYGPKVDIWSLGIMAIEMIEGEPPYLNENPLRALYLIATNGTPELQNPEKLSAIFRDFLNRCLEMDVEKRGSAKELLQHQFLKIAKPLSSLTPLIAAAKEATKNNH
Chain of PAK1/2 (Q13177 whole entry): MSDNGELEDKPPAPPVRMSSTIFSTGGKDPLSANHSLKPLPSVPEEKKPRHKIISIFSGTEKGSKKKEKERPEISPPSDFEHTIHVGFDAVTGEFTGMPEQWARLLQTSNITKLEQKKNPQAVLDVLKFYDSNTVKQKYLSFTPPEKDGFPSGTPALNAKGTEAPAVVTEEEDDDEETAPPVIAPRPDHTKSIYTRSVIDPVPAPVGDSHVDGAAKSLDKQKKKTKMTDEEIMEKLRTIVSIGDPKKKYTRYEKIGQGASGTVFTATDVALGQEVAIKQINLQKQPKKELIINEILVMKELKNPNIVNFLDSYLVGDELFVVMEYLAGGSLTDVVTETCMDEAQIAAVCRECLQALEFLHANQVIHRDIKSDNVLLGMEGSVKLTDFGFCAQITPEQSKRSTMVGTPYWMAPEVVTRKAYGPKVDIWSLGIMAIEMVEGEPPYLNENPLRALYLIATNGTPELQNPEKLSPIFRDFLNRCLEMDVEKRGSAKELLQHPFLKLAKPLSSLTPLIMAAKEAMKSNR

[16] = test system: SUP-B15, 12878 and 3798 cell lines; experiment: Cell viability; settings: 48 h, MTT

For `O=P(O)(O)OC[C@H]1O[C@@H](n2cnc3c(NCc4ccccc4)ncnc32)[C@H](O)[C@@H]1O` [IST5-002, N6-benzyladenosine-5-monophosphate], the pIC50 [1] was 5.82, the pIC50 [2] was 5.46 and the “concentration that blocked Bcr-Abl-induced Stat5a/b phosphorylation” value [3] was 5 µM. For the same compound, the “concentration that abrogated Stat5a nuclear translocation” value [4] was 15 µM, the Stat3 nuclear translocation [5] was “no demonstrable effect” and the CISH expression change [6] was −2.3 fold. The “Cyclin D2 expression change” value [6] was −2.3 fold, the Myc expression change [6] was −1.7 fold and the Pim1 expression change [6] was −1.7 fold. It also gave a Pim2 expression change [6] of −1.7 fold, an SOCS3 expression change [6] of −1.3 fold and a TRIB2 expression change [6] of −1.4 fold. The “increase in dead cells” value [7] was 5 fold, the “increase of nucleosomal DNA fragmentation” value [8] was 230% and the “increase in caspase-3 activation” value [9] was 3 fold. For the same compound, the “fraction of dead cells (sub-G1) in cell cycle analysis” value [10] was “increased the fraction of dead cells”, the “decrease of nuclear Stat5a/b content in tumors” value (from here on “decrease”) ([11]; 25 mg/kg i.p. daily) was 60% and the “decrease” value ([11]; 50 mg/kg i.p. daily) was 78%. The “decrease” value ([11]; 100 mg/kg i.p. daily) was 90%, the Tumor growth ([11]; 25, 50 or 100 mg/kg i.p. daily, all treatment groups vs control groups) was “significantly (P<0.001) suppressed” and the “viable tumor cells in xenograft tumors” value ([11]; IST5-002 groups vs. vehicle) was “massive loss of viable tumor cells”. The “Intratumor levels of nuclear Stat3” value ([11]; any of the doses tested) was “not altered”, the “growth of imatinib-sensitive and -resistant CML cells” value [12] was “blocked the growth” and the “apoptosis in cell cycle analysis” value [13] was “increase in apoptosis”. The “number of viable colonies of primary CML cells” value [14] was “dramatic decrease”, the “activity of PAK1/2” value [15] was “no specific inhibition” and the “viability of EBV-immortalized B-cells that express no active Stat5a/b” value ([16]; 12878, 3798 cell lines) was “only marginal or no effect”. The “viability of SUP-B15 (Bcr-Abl-driven ALL cell line)” value [16] was “decreased viability”.
